# Experimental data as given in ChEMBL document CHEMBL3102836, “Dioxatricyclic and oxabicyclic polyketides from Trichocladium opacum” (J Nat Prod, 2014).
# Active and inactive are the calls of the source. The rule behind the calls is not given here.
# Key:
# Assay type in all cases: functional, cell-based
# [1] = test system: HeLa; experiment: Cytotoxicity against human HeLa cells at 20 ug/ml after 48 hrs by MTS assay
# How it was run: (§1)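 Single-concentration test at 20 μg/mL. Triplicate wells seeded at (2−5) × 10^3 cells, attached overnight, then medium replaced with compound-containing medium (100 mM DMSO stock; vehicle wells 0.1% DMSO); cisplatin positive control. 48 h exposure at 37 °C, humidified 5% CO2. MTS added, 90 min at 37 °C in dark, read at 490 nm.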
# [2] = test system: HCT-116; experiment: Cytotoxicity against human HCT116 cells at 20 ug/ml after 48 hrs by MTS assay; how it was run: as §1
# [3] = test system: SW480; experiment: Cytotoxicity against human SW480 cells at 20 ug/ml after 48 hrs by MTS assay; how it was run: as §1
# [4] = test system: A549; experiment: Cytotoxicity against human A549 cells at 20 ug/ml after 48 hrs by MTS assay; how it was run: as §1
# [5] = test system: HCT-116; experiment: Cytotoxicity against human HCT116 cells after 48 hrs by MTS assay; conditions: HCT-116, 48 h
# How it was run: (§2)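 Triplicate wells seeded at (2−5) × 10^3 cells (by growth rate), attached overnight, then medium replaced with medium carrying serial dilutions from 100 mM DMSO stocks (vehicle wells 0.1% DMSO); cisplatin positive control. 48 h at 37 °C, humidified 5% CO2. MTS added, 90 min at 37 °C in dark, absorbance 490 nm; IC50 reported.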
# [6] = test system: SW480; experiment: Cytotoxicity against human SW480 cells after 48 hrs by MTS assay; conditions: SW480, 48 h; how it was run: as §2
# [7] = test system: A549; experiment: Cytotoxicity against human A549 cells after 48 hrs by MTS assay; conditions: A549, 48 h; how it was run: as §2
# [8] = test system: HeLa; experiment: Cytotoxicity against human HeLa cells after 48 hrs by MTS assay; how it was run: as §2
SMILES,Activity [1],Activity [2],Activity [3],Activity [4],IC50 [5] [µM],IC50 [6] [µM],IC50 [7] [µM],IC50 [8] [µM]
C[C@@H]1C=C[C@H](O)[C@H]2O[C@@]3(C)OC(=O)[C@@]12[C@H]3O,inactive,inactive,inactive,inactive,,,,
C[C@@H]1CC[C@H](O)[C@H]2O[C@@]3(C)OC(=O)[C@@]12[C@H]3O,inactive,,,,56.6,51.9,61,
C[C@@H](O)[C@@H](O)[C@]12C(=O)O[C@H](C=C[C@@H]1C)[C@H]2O,,,,,41.7,43.6,52.3,44.3
COC(=O)[C@]12[C@H](C)[C@H](C[C@H](O)[C@H]1O)O[C@H]2C(C)=O,inactive,inactive,inactive,inactive,,,,
C[C@@H]1C=C[C@H](O)[C@H]2O[C@@]3(C)OC(=O)[C@@]12[C@@H]3O,inactive,,,,48.8,54.9,83.6,
